Measurements from ChEMBL document CHEMBL1138529, “Efficacy, pharmacokinetics, and metabolism of tetrahydroquinoline inhibitors of Plasmodium falciparum protein farnesyltransferase” (Antimicrob Agents Chemother, 2007).
Calls of active or inactive are those of the source.

Legend:
[1] = biological target: D(2) dopamine receptor (Homo sapiens) (UniProt P14416); experiment: Inhibition of dopamine D2S receptor at 10 uM
Summary of the method: (§1)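 Radioligand displacement at a contract lab across a panel of 50 receptors, ion channels and transporters, single test concentration 10 μM; loss of specific ligand binding reported as percent, with >50% decrease counted as significant.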

[2] = Oral bioavailability in Sprague-Dawley rat; format: ADME, organism-based; details: in vivo
Summary of the method: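 Female Sprague-Dawley rats, 10-12 weeks, three per group. Oral gavage at 50 mg/kg and jugular-catheter i.v. dose at 2 mg/kg, both in 3% EtOH-7% Tween 80-90% saline. Plasma taken over time, acetonitrile extraction with internal standard, LC/MS. Bioavailability computed as oral AUC/i.v. AUC.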

[3] = test system: Rattus norvegicus; experiment: Toxicity in Sprague-Dawley rat at 50 mg/kg, po; format: organism-based; set-up: dose 50 mg/kg, route oral; details: in vivo
Summary of the method: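 Female Sprague-Dawley rats, 10-12 weeks, three per group. 50 mg/kg oral gavage in 3% EtOH-7% Tween 80-90% normal saline. Saphenous vein plasma sampled over time, and animals observed for adverse reactions.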

[4] = Inhibition of alpha1 adrenergic receptor at 10 uM
Summary of the method: (§2)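 Radioligand displacement screen at a 10 μM test concentration, run by a contract lab across a panel of 50 receptors, pharmacologically active ion channels and transporters. The read-out is the decrease in specific radiolabeled ligand binding, expressed as a percentage. A decrease above 50% was considered significant.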

[5] = biological target: D(1A) dopamine receptor (Homo sapiens) (UniProt P21728); experiment: Inhibition of dopamine D1 receptor at 10 uM; summary of the method: as §1
[6] = test system: Rattus norvegicus; experiment: Toxicity in Plasmodium berghei NK65 infected Sprague-Dawley rat assessed as effect on glucose levels at 50 mg/kg, perorally administered every 12 hrs for 3 days; format: organism-based; set-up: dose 50 mg/kg, route oral; details: in vivo, po, in the assay text read “every 8 hrs” for “every 12 hrs”
Summary of the method: (§3)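 Female Sprague-Dawley rats, 10-12 weeks, n = 3 per schedule. Dosed 50 mg/kg by oral gavage every 8 h or every 12 h for 72 h. At the end of dosing, blood was sent to a clinical laboratory for complete blood counts, white cell differentials, electrolytes, glucose, renal function, liver enzymes and cholesterol.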

[7] = Inhibition of Plasmodium falciparum protein farnesyltransferase by SPA method
[8] = biological target: Neuromedin-K receptor (Homo sapiens) (UniProt P29371); experiment: Inhibition of NK3 receptor at 10 uM
Summary of the method: (§4)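 Radioligand displacement screen by a contractor across 50 receptors, ion channels and transporters, test compound at 10 μM; decrease in specific ligand binding expressed as percentage, with >50% decrease taken as significant.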

[9] = biological target: Muscarinic acetylcholine receptor M3 (Homo sapiens) (UniProt P20309); experiment: Inhibition of muscarinic M3 receptor at 10 uM; summary of the method: as §1
[10] = biological target: 5-hydroxytryptamine receptor 1B (Homo sapiens) (UniProt P28222); experiment: Inhibition of 5HT1B receptor at 10 uM; summary of the method: as §4
[11] = biological target: Neuropeptide Y receptor type 2 (Homo sapiens) (UniProt P49146); experiment: Inhibition of neuropeptide Y2 receptor at 10 uM; summary of the method: as §1
[12] = biological target: Adenosine receptor A1 (Homo sapiens) (UniProt P30542); experiment: Inhibition of adenosine A1 receptor at 10 uM; summary of the method: as §4
[13] = biological target: 5-hydroxytryptamine receptor 6 (Homo sapiens) (UniProt P50406); experiment: Inhibition of 5HT6 receptor at 10 uM; summary of the method: as §4
[14] = Inhibition of […] GABA-gated chloride channel at 10 uM; summary of the method: as §2
[15] = test system: Rattus norvegicus; experiment: Toxicity in Plasmodium berghei NK65 infected Sprague-Dawley rat assessed as effect on liver enzyme levels at 50 mg/kg, perorally administered every 8 hrs for 3 days; format: organism-based; set-up: dose 50 mg/kg, route oral; details: in vivo, po; summary of the method: as §3
[16] = AUC in BALB/c mouse at 50 mg/kg, po; format: ADME, organism-based; set-up: dose 50 mg/kg, route oral; details: plasma
Summary of the method: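 Three female BALB/c mice (lines for mice, 8–10 weeks) or three female Sprague-Dawley rats (10–12 weeks) per group; 50 mg/kg oral gavage in 3% EtOH-7% Tween 80-90% normal saline. Plasma sampled at set times (tail bleed in mice, saphenous vein in rats), extracted with acetonitrile plus internal standard, quantified by LC/MS; AUC as mean of three animals.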

[17] = test system: Rattus norvegicus; experiment: Toxicity in Plasmodium berghei NK65 infected Sprague-Dawley rat assessed as effect on blood counts at 50 mg/kg, perorally administered every 8 hrs for 3 days; format: organism-based; set-up: dose 50 mg/kg, route oral; details: in vivo, po; summary of the method: as §3
[18] = biological target: Melanocortin receptor 4 (Homo sapiens) (UniProt P32245); experiment: Inhibition of MC4 receptor at 10 uM; summary of the method: as §4
[19] = Elimination half life in Sprague-Dawley rat at 2 mg/kg, iv; format: ADME, organism-based; set-up: dose 2 mg/kg, route intravenous; details: in vivo, read-out: beta t1/2
Summary of the method: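 Three female Sprague-Dawley rats per group (10–12 weeks), jugular-vein catheterized; 2 mg/kg in 3% EtOH-7% Tween 80-90% normal saline given through the catheter. Plasma drawn from the catheter at set times, acetonitrile extraction with internal standard, LC/MS quantification.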

[20] = test system: Plasmodium berghei; experiment: Antiplasmodial activity as reduced parasitaemia against Plasmodium berghei NK65 infected Sprague-Dawley rat at 50 mg/kg every 12 hrs peroral dose for 3 days
[21] = biological target: Beta-1 adrenergic receptor (Homo sapiens) (UniProt P08588); experiment: Inhibition of beta-1 adrenergic receptor at 10 uM; summary of the method: as §1
[22] = biological target: Galanin receptor type 2 (Homo sapiens) (UniProt O43603); experiment: Inhibition of Galanin receptor type 2 at 10 uM; summary of the method: as §4
[23] = Inhibition of SKCa channel at 10 uM; summary of the method: as §2
[24] = biological target: Substance-K receptor (Homo sapiens) (UniProt P21452); experiment: Inhibition of NK2 receptor at 10 uM; summary of the method: as §4
[25] = test system: Rattus norvegicus; experiment: Toxicity in Plasmodium berghei NK65 infected Sprague-Dawley rat assessed as effect on cholesterol levels at 50 mg/kg, perorally administered every 8 hrs for 3 days; format: organism-based; set-up: dose 50 mg/kg, route oral; details: in vivo, po; summary of the method: as §3
[26] = Inhibition of L-type calcium channel at verapamil site at 10 uM; summary of the method: as §2
[27] = biological target: 5-hydroxytryptamine receptor 1A (Homo sapiens) (UniProt P08908); experiment: Inhibition of 5HT1A receptor at 10 uM; summary of the method: as §4
[28] = test system: Rattus norvegicus; experiment: Toxicity in Plasmodium berghei NK65 infected Sprague-Dawley rat assessed as effect on glucose levels at 50 mg/kg, perorally administered every 8 hrs for 3 days; format: organism-based; set-up: dose 50 mg/kg, route oral; details: in vivo, po; summary of the method: as §3
[29] = Metabolic stability in mouse liver microsomes; format: ADME, Microsome
Summary of the method: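 Pooled female liver microsomes at 0.5 mg/ml in 0.1 M potassium phosphate pH 7.4, 3 mM MgCl2, 1 mM EDTA, with NADPH regenerating system (1 mM NADP+, 5 mM glucose-6-phosphate, 1 U/ml G6PDH). Preincubated 10 min at 37°C, then compound added to 1 μM final. Time points quenched with 3 volumes acetonitrile plus internal standard; parent quantified by LC/MS; half-life reported.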

[30] = biological target: Histamine H1 receptor (Homo sapiens) (UniProt P35367); experiment: Inhibition of histamine H1 receptor at 10 uM; summary of the method: as §1
[31] = test system: Salmonella typhimurium; experiment: Toxicity against Salmonella enterica serovar Typhimurium TA98; format: organism-based, Salmonella enterica subsp. enterica serovar Typhimurium; details: in vivo
Summary of the method: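 Ames fluctuation test in S. Typhimurium TA98 (frameshift) and TA100 (base substitution), with and without rat liver S9. Tested at 5, 10, 50 and 100 μM plus higher concentrations, 48 wells each, in histidine-free liquid medium for 96 h. Growth read spectrophotometrically by pH-indicator color change. Bacterial cytotoxicity assayed in parallel at the same concentrations.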

Chain of Galanin receptor type 2 (Homo sapiens) (O43603 whole entry): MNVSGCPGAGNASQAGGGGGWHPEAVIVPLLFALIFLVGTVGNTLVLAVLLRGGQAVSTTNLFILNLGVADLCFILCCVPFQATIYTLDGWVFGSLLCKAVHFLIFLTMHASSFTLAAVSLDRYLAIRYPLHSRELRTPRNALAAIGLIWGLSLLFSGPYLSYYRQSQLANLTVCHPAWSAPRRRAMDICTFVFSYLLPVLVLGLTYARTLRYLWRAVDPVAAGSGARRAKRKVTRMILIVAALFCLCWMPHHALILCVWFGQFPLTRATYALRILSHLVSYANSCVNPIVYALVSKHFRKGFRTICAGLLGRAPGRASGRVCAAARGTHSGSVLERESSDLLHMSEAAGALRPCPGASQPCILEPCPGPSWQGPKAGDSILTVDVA
Chain of D(1A) dopamine receptor (Homo sapiens) (P21728 whole entry): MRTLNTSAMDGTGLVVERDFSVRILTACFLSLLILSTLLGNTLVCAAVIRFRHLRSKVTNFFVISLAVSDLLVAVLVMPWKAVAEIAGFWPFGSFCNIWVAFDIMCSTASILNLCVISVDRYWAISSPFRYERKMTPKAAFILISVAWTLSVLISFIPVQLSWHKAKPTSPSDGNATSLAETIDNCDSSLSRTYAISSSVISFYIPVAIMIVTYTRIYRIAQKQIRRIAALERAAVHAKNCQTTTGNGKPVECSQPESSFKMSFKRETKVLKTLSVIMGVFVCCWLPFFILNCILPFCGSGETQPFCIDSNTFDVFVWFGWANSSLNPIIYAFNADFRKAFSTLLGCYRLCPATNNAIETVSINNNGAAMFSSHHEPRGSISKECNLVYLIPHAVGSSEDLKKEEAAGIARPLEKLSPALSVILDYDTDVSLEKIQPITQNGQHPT
Chain of Adenosine receptor A1 (Homo sapiens) (P30542 whole entry): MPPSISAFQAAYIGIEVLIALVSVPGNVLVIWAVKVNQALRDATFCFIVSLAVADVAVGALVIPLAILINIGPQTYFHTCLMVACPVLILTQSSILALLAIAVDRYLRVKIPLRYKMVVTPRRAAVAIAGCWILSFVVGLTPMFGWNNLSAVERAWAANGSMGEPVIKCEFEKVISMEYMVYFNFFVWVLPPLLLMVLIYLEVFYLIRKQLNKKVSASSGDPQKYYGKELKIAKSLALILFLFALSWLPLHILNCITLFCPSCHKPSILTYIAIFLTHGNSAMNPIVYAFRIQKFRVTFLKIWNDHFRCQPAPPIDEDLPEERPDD
Chain of Melanocortin receptor 4 (Homo sapiens) (P32245 whole entry): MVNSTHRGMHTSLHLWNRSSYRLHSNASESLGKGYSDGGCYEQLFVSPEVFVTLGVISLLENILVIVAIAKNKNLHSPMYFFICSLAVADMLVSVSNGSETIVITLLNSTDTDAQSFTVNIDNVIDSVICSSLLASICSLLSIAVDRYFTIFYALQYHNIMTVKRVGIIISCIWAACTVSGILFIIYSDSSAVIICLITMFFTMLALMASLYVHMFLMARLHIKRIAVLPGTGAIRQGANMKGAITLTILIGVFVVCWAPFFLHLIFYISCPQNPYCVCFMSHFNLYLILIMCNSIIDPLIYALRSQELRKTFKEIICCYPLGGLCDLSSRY
Chain of 5-hydroxytryptamine receptor 1A (Homo sapiens) (P08908 whole entry): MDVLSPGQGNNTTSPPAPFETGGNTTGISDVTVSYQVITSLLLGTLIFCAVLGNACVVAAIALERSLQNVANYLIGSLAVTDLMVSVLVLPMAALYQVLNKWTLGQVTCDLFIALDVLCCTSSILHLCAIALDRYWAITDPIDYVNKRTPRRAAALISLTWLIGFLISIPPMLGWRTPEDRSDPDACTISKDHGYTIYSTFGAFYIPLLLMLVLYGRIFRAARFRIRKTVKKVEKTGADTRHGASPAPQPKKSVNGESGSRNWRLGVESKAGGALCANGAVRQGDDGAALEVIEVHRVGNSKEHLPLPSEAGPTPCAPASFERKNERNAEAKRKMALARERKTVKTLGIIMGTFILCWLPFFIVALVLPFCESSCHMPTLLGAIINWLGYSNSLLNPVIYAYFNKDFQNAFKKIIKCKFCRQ
Chain of Beta-1 adrenergic receptor (Homo sapiens) (P08588 whole entry, looked up): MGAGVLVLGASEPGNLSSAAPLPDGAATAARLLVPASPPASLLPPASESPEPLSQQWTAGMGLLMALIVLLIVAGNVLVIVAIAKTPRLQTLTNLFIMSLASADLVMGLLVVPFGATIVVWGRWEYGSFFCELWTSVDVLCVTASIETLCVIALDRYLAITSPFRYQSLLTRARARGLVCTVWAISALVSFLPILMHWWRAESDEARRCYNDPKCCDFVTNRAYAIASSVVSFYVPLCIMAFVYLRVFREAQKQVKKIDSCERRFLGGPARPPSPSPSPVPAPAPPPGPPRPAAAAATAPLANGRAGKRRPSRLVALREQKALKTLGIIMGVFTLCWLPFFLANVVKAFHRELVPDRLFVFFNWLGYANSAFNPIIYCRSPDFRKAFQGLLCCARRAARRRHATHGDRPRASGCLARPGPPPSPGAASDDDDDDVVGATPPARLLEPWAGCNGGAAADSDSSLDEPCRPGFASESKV
Chain of Histamine H1 receptor (Homo sapiens) (P35367 whole entry): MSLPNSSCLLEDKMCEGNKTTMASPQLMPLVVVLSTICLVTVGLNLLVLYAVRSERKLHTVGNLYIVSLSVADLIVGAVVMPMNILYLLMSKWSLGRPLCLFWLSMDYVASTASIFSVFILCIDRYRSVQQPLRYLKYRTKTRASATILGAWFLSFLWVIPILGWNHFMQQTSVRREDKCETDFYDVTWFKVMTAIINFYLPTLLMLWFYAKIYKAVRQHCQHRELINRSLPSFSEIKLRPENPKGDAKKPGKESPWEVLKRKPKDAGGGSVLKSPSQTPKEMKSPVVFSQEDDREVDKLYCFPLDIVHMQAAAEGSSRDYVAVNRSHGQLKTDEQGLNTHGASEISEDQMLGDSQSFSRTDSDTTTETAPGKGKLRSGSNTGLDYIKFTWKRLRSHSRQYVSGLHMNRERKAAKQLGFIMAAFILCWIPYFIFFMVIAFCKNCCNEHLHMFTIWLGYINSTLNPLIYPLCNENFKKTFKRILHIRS
Chain of 5-hydroxytryptamine receptor 6 (Homo sapiens) (P50406 whole entry): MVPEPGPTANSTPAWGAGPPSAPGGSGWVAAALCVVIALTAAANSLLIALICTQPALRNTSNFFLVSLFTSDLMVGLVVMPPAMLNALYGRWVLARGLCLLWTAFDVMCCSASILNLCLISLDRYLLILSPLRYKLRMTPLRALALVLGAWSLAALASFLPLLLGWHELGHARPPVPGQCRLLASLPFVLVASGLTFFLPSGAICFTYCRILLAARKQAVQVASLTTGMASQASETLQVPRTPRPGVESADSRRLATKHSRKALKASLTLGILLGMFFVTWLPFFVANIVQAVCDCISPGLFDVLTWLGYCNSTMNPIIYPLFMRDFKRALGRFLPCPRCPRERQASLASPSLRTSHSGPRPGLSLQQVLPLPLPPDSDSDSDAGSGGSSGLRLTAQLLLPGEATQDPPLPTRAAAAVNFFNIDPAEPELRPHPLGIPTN
Chain of 5-hydroxytryptamine receptor 1B (Homo sapiens) (P28222 whole entry): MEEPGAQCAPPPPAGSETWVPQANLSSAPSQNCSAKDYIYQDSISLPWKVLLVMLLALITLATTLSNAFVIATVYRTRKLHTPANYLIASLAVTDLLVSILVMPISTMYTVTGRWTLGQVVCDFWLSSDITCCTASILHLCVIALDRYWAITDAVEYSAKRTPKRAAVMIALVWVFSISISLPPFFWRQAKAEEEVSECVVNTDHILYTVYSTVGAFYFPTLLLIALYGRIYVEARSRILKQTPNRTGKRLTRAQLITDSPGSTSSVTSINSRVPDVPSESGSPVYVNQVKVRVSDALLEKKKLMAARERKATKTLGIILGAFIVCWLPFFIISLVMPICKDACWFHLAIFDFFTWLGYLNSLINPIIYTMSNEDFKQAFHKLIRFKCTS
Chain of Muscarinic acetylcholine receptor M3 (Homo sapiens) (P20309 whole entry, looked up): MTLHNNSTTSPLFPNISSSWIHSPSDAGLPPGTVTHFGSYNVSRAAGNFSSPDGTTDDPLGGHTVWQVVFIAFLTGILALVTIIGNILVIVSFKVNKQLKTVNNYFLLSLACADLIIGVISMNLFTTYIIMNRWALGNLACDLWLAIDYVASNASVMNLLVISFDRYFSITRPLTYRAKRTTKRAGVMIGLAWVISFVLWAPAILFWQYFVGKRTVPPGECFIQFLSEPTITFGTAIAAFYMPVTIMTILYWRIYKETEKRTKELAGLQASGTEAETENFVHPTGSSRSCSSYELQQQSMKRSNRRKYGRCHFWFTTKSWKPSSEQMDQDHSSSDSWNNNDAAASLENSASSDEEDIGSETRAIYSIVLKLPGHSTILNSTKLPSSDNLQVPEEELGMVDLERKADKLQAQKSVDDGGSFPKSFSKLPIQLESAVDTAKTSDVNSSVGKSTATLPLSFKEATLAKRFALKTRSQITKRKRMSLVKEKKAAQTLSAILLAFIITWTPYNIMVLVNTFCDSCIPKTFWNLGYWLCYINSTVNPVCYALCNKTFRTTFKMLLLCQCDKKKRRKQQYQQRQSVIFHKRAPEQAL
Chain of D(2) dopamine receptor (Homo sapiens) (P14416 whole entry): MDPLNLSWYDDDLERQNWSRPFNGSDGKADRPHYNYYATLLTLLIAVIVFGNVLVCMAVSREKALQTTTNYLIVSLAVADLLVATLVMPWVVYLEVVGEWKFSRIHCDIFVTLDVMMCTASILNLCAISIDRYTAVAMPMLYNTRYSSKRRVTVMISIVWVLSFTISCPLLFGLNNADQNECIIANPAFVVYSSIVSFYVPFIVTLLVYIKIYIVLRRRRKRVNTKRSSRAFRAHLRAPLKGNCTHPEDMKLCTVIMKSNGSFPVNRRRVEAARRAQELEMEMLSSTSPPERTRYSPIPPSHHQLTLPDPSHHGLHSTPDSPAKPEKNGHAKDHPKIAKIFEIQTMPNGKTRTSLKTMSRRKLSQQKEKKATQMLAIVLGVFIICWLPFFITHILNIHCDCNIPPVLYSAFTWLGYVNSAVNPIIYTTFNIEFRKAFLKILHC

In the case of `COC(=O)N1CCC(CN(C2Cc3cc(C#N)ccc3N(Cc3cncn3C)C2)S(=O)(=O)c2ccccn2)CC1` (stereo unspecified), the inhibition [1] is reported as “inactive”, the bioavailability [2] is reported as 82% and the Activity [3] is reported as “Non-toxic”. The inhibition [4] was “inactive”, the inhibition [5] was “inactive” and the Activity [6] was “Non-toxic”. The IC50 [7] was 0.58 nM, the inhibition [8] was “inactive” and the inhibition [9] was “inactive”. The inhibition [10] was “inactive”, the inhibition [11] was “inactive” and the inhibition [12] was “inactive”. The inhibition [13] was “inactive”, the inhibition [14] was “inactive” and the Activity [15] was “Non-toxic”. The AUC [16] was 3.68 µM·h, the Activity [17] was “Non-toxic” and the inhibition [18] was “inactive”. For the same compound, the half-life [19] was 17 min, the Activity [20] was “inactive” and the inhibition [21] was “inactive”. The inhibition [22] was “inactive”, the inhibition [23] was “inactive” and the inhibition [24] was “inactive”. The Activity [25] was “Non-toxic”, the inhibition [26] was “inactive” and the inhibition [27] was “inactive”. For the same compound, the Activity [28] was “Non-toxic”, the half-life [29] was 5.8 min and the inhibition [30] was “inactive”. For the same compound, the Activity [31] was “Non-toxic”.
